Measurements as given in PMC10797327 (RSC Advances, 2024).
pIC50: −log10 of the molar value.

Columns and labels:
MTT cell viability assay = type: cell-based, murine; settings: mouse, RAW264.7 macrophage cells
Procedure, shortened: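 RAW264.7 cells are cultured with test compound for 48 h, then viability is measured. CC50 is the concentration that reduces viability to 50%.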

IL-1β = IL-1β production in LPS-stimulated RAW264.7 cells; type: cell-based; settings: Mus musculus, RAW264.7, 48 h, read-out: IC50 IL-1β
Procedure, shortened: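 RAW264.7 macrophages stimulated with LPS and cultured for 48 h with test compound. Cytokine production is measured, and IC50 is taken as the concentration that reduces cytokine production by 50%.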

pIC50 (IL-1β): 4.58
SMILES: CC(=O)Oc1cccc2c1C(=O)c1c(OC(C)=O)cc(C(=O)O)cc1C2=O [Diacerein, diacerein]
CC50 at 48 h (MTT cell viability assay): 151 µM
